This is a sample that favours compounds with a hit; in the whole collection about 2.6% have one here.
ASAP1 GAP inh – inhibitors of human ASAP1 ArfGAP activity | Q9ULH1 | ASAP1-stimulated ARF1 GTP hydrolysis, GDP FP detection | inhibition, % at 16.5 µM | actives 0.19% (n = 360,000); in the data active = inhibition above about 25%;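 note: 0% = vehicle with enzyme and substrate and 100% = no enzyme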
Target sequence (Q9ULH1 325-724 limits assumed): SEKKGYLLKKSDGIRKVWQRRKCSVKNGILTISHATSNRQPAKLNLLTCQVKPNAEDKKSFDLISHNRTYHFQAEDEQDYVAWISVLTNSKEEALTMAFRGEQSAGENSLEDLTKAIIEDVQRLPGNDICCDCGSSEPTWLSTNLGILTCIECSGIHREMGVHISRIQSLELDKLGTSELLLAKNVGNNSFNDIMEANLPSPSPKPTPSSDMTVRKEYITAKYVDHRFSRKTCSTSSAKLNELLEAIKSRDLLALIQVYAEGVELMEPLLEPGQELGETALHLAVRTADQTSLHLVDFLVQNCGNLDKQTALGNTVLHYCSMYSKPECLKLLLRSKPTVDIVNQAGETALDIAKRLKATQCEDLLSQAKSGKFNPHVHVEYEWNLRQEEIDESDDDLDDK
SMARCA2 activ – activators of SMARCA2 function; activation, % at 9.1 µM; MG213 cells, MMTV-luciferase reporter, dexamethasone, overnight; AID 652017; actives 1% (n = 370,000); in the data active = activation above about 7.8%;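 note: 0% = vehicle wells and 100% = reference activator wells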
ARFGAP1 inh – rat ARFGAP1 inhibition; Q62848; Arfgap1-stimulated ARF1 GTP hydrolysis, GDP FP detection; inhibition, % at 16.5 µM; actives 0.26% (n = 360,000);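 active = inhibition above a per-plate limit, mean inhibition of low control wells plus 3 SD, cut at about 25% in these data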;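 note: 0% = DMSO wells with enzyme and 100% = wells lacking Arfgap1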
Target sequence (Q62848 1-136 limits assumed): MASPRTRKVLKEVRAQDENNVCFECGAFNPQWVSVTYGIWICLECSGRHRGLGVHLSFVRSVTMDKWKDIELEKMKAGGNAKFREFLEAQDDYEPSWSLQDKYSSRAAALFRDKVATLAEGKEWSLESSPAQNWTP
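material = rat Arfgap1 catalytic domain, aa 1-136 | also added = human ARF1(Δ1-17)-GTP substrate | compound dosing = one concentration, 16.5 µM, DMSO 1.26% | times = GTP hydrolysis reaction 2 h at 25 °C | measured by = FP, GDP Alexa 633 tracer displaced from anti-GDP antibody, 620/688 nm | evaluation = percent inhibition of Arfgap1-stimulated GTP hydrolysis | replication = single well per compound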
esBAF inh – SWI/SNF esBAF complex inhibition | mouse ES cells, Bmi1-luciferase knock-in reporter, 24 h; 100% = twice the neutral-well signal | reporter increase, % at 12.5 µM | actives 2% (n = 350,000) | AID 602393; in the data active = activation above about 40%; inconclusive = no clear call, values can overlap the other calls;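 note: 0% = median of the plate's neutral control wells and 100% = double that signal; a rise in the Bmi1 reporter signal indicates esBAF inhibition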
SMARCA2 conf – SMARCA2 activation, confirmation screen. MG213 cells, MMTV-luciferase with dexamethasone, luminescence, overnight; MG213 cells expressing E1A, Rb sequestered; DMSO wells 0%, reference activator 100%. activation, % at 9.1 µM. shares compounds with SMARCA2 activ. actives 30% (n = 3,500);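 active = activation above its plate's cutoff, the mean activation of tested wells plus 3 SD, cut at about 7.9% in these data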
GAL4-VP16 Luc – activates GAL4-VP16 luciferase, flagging SMARCA2 activator hits. HEK293 GAL4-VP16 pG5luc reporter, luciferase luminescence; scaled: DMSO wells 0%, SAHA wells 100%. activation, % at 9.1 µM. actives 41% (n = 3,500). AID 686939. shares compounds with SMARCA2 activ;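 active = activation above the solvent-only control well mean plus 3 SD, averaged across control plates, cut at about 5.2% in these data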
* marks the source's active call; other numbers are inactive results; ? = inconclusive; . = not tested or not shown.

SMILES	ASAP1 GAP inh	SMARCA2 activ	ARFGAP1 inh	esBAF inh	SMARCA2 conf	GAL4-VP16 Luc
CCN(CC)CCn1nc2c3c(cccc3c1=O)-c1ccccc1-2	21	35*	4	.	72*	4
CC(=O)Nc1ccc(-c2c(C)cc3oc(=O)cc(-c4ccccc4)c3c2C)cc1	3	9.2*	13	3	-2	2
CNC[C@H]1Oc2c(N)cccc2C(=O)N([C@@H](C)CO)C[C@@H]1C	.	.	.	-2	.	.
COCC(=O)Nc1c(C(=O)Nc2cccc(OC)c2)oc2ccccc12	-10	10*	2	26	12*	6.2*
Cc1ccc(C(=O)Nc2ccccc2Oc2ccccc2)o1	8	-2	-4	.	.	.
O=C(Oc1c(CN2CCOCC2)cc(Cl)c2cccnc12)c1ccccc1	-7	35*	0	2	11*	-2
COC(=O)c1cc2ccsc2n1Cc1nc(-c2cccc(Cl)c2)oc1C	9	12*	2	-8	-6	0
CCc1nc2oc3ccccc3c(=O)c2c(=O)n1Cc1ccccc1	-2	-1	8	.	.	.
O=C(Nc1cccc(F)c1)c1ccc(-c2ccccc2C(F)(F)F)o1	2	1	2	.	.	.
O=C(OCC(=O)N1CCN(S(=O)(=O)c2ccc(Cl)cc2)CC1)c1ccc([N+](=O)[O-])o1	2	8.9*	12	-9	3	4
NC(=O)C1CCCN(Cc2ccc(Cl)cc2)C1 (stereo not drawn)	4	8.3*	-2	-12	6	-1
COc1ccc(NC(=O)Nc2ccc3c(c2)[C@H]2C[C@@H](CC(=O)O)O[C@@H](CO)[C@H]2O3)cc1	.	.	.	-5	.	.
COCCN(C(=O)Cc1cccs1)c1nnc(-c2ccncc2)s1	-25	-3	-11	5	.	.
O=C(/C=C/c1ccc2c(c1)OCO2)Nc1cccnc1	6	13*	5	.	5	5.6*
COc1cc(/C=C/c2ccc3c(Br)cc(Br)c(O)c3n2)ccc1O	13	8.7*	10	6	-16	7.9*
Cc1nc(SC(C(N)=O)c2ccccc2)c(C#N)c(C)c1C (stereo not drawn)	-4	8.3*	4	.	3	2
COc1ccc(C=C2C(=O)OC(C)(C)OC2=O)cc1OC	4	0	-4	4	.	.
COc1ccc(NC(=O)c2oc3ccccc3c2C)cn1	3	9.8*	6	43*	9.7*	5.4*
O=C(NC1CCN(Cc2ccccc2)CC1)c1cccc(OC(F)F)c1	8	10*	8	8	6	0
O=C(NCCc1cccs1)C1CCC(=O)N(CCc2cccc(F)c2)C1 (stereo not drawn)	-17	5	19	-5	.	.
COc1ccc(/C=C/c2noc(-c3ccccc3O)n2)cc1	-10	8.6*	2	.	7	7.0*
CNC[C@@H]1OCCCC[C@H](C)Oc2ccc(NC(=O)Nc3ccc(C(F)(F)F)cc3)cc2C(=O)N([C@H](C)CO)C[C@H]1C	.	.	.	0	.	.
Cc1ccnc(N2C(=O)c3cccc4c([N+](=O)[O-])ccc(c34)C2=O)c1	-10	9.9*	0	-1	-14	4
COc1ccc(C(=O)N/N=C(\C)Cn2cnc([N+](=O)[O-])n2)cc1	9	13*	-2	26	1	0
CN1CCN(C(=O)/C=C/c2ccc3c(c2)OCO3)CC1	-16	-1	0	.	.	.
SMILES	ASAP1 GAP inh	SMARCA2 activ	ARFGAP1 inh	esBAF inh	SMARCA2 conf	GAL4-VP16 Luc
CO[C@@H]1CN(C)C(=O)c2ccc(NC(=O)c3cccc(F)c3)cc2OC[C@H](C)N(C(C)=O)C[C@@H]1C	.	.	.	-1	.	.
C[C@H](CO)N1C[C@H](C)[C@H](CN(C)C(=O)CCCN(C)C)OCCCC[C@H](C)Oc2ccc(NS(=O)(=O)c3ccc(Cl)cc3)cc2C1=O	.	.	.	-1	.	.
C[C@H](CO)N1C[C@H](C)[C@H](CN(C)C(=O)Nc2ccccc2)Oc2ccc(NS(=O)(=O)c3ccccc3)cc2C1=O	.	.	.	4	.	.
Cc1cc(C)nc(NC(=O)/C=C/c2ccc3c(c2)OCO3)c1	6	11*	-6	48*	9.9*	8.4*
CCc1cccc(CC)c1NC(=O)CN1C2CCCC1CC(NC(=O)Nc1cccc(OC)c1)C2 (stereo not drawn)	-3	11*	8	.	-1	1
Cc1cc2nc(-c3nnnn3-c3c(C)cccc3C)c(=O)[nH]c2cc1C	11	8.0*	-7	.	-3	1
N#C/C(=N/Nc1ccccc1F)C(=N)N1CCOCC1	8	9.4*	9	9	11*	3
CCCc1ccc2oc(C(=O)N3CCC(N4CCCC(O)C4)CC3)c(C)c2c1 (stereo not drawn)	5	0	0	3	.	.
CN1CCCC1CCNc1ccc2sc3ccccc3c(=O)c2c1 (stereo not drawn)	3	11*	14	-2	14*	7.5*
FC(F)(F)c1cccc(-c2nc(-c3ccncc3)no2)c1	5	9.2*	3	17	6	4
CO[C@@H]1CN(C)C(=O)c2cc(NC(=O)NC3CCCCC3)ccc2OC[C@H](C)N(C)C[C@@H]1C	.	.	.	-5	.	.
CCC(=O)Nc1ccc2c(c1)OC[C@@H](C)N(C(=O)NC(C)C)C[C@H](C)[C@H](OC)CN(C)C2=O	.	.	.	1	.	.
CCOC(=O)c1sc(NC(=O)c2ccc(OC(C)=O)cc2)nc1C	-2	1	5	.	.	.
Cc1ccc(-n2c(C)cc(-c3csc(N)n3)c2C)cc1	-6	12*	13	.	-10	-1
C[C@@H]1CN([C@H](C)CO)S(=O)(=O)c2ccc(C#CCN(C)C)cc2O[C@H]1CN(C)C(=O)C1CCCCC1	.	.	.	-2	.	.
Cc1ccc(C(=O)O/N=C(\N)c2cccc([N+](=O)[O-])c2)cc1	0	4	-16	40	.	.
CO[C@@H]1CN(C)C(=O)c2ccc(NS(C)(=O)=O)cc2OC[C@@H](C)N(C(=O)C2CCC2)C[C@@H]1C	.	.	.	-2	.	.
c1ccc2c(c1)CCN(C1=Nc3cccc4cccc1c34)C2	-10	12*	4	.	4	3
COc1ccccc1NC(=O)N1C[C@@H]2[C@H](c3ccccc31)[C@@H](CO)N2CC1CCOCC1	.	.	.	-3	.	.
